ChEMBL document CHEMBL1649091, “Flavonoids with an oligopolysulfated moiety: a new class of anticoagulant agents” (J Med Chem, 2011)
Activity calls are given as the source filed them. The rule behind the calls is not given here.

Key:
[1] = test system: Plasma; test: Anticoagulant activity in human plasma assessed as increase in activated partial prothrombin time at 5 x 10^-3M relative to control; type: functional
Outline: (§1)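 Citrated pooled normal human plasma, 1:1 with compound in water (water control), held 2 min at 37 °C before coagulometer reading. APTT: reagent, 6 min at 37 °C, then 25 mmol/L CaCl2. PT: prewarmed reagent. TT: prewarmed 100 U/mL thrombin. Ratio is clotting time with compound over time with water. Duplicates repeated on three days (n = 6).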

[2] = test system: Plasma; test: Anticoagulant activity in human plasma assessed as increase in prothrombin time at 5 x 10^-3M relative to control; type: functional; outline: as §1
[3] = test system: Plasma; test: Anticoagulant activity in human plasma assessed as increase in thrombin time at 0.5 x 10^-3M relative to control; type: functional, cell-free; outline: as §1
[4] = test system: Plasma; test: Anticoagulant activity in human plasma assessed as increase in thrombin time at 5 x 10^-3M relative to control; type: functional, cell-free; outline: as §1
[5] = test system: Blood; test: Anticoagulant activity in human whole blood assessed as clotting time at 6.25 x 10^-4M by thromboelastography in presence of intrinsic activators; type: functional
Outline: (§2)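 Citrated whole blood from healthy donors (1:9 citrate), run within 5 h on a ROTEM analyzer. Compound in saline diluted 1:16 into blood to the final concentration stated; saline control. Intrinsic (InTEM) or extrinsic (ExTEM) activator added. Clot monitored at 37 °C in an oscillating cup-and-pin system for up to 60 min, giving R, K, angle and MA.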

[6] = Stability of the compound in human plasma assessed as compound remaining after 3 hrs; type: ADME, cell-free; conditions: read-out: Activity
Outline: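 Compound at 25 µM final in human plasma diluted 1:1 with PBS pH 7.4, shaken at 37 °C for 180 min. Time-zero and 180-min samples quenched with TBA buffer and cold acetonitrile, then centrifuged. Supernatant dried, redissolved and analysed by HPLC. Three independent samples per time point.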

[7] = test system: Blood; test: Anticoagulant activity in human whole blood assessed as alpha angle at 6.25 x 10^-4M by thromboelastography in presence of extrinsic activators; type: functional; outline: as §2
[8] = biological target: T1, Coagulation factor X/antithrombin III (Homo sapiens) (UniProt P01008+P00742); test: Inhibition of human antithrombin 3/factor 10a assessed as 25 x 10^-6M CBS31.39 substrate hydrolysis at 1 x 10^-3M; type: protein-complex assay
[9] = test system: Mus musculus; test: Hepatotoxicity in mouse liver assessed as change in plasma GOT/GPT level at 150 umol/kg, ip; type: toxicity, organism-based; conditions: in vivo
Outline: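 Male CD1 mice (30-35 g), compound in saline ip at 150 µmol/kg. Portal vein citrated blood taken at 30, 60 and 120 min. GOT and GPT (U/L) measured in platelet-poor plasma on an automated chemistry analyzer. Four independent experiments, mean ± SEM.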

[10] = Antiplatelet activity against collagen EPI-induced human platelet aggregation assessed as closure time at 6.25 x 10^-4M; type: functional
Outline: (§3)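 Compound solution added to citrated human whole blood (125 µL into 1875 µL) to the final concentration stated, then run on a PFA-100 in collagen/ADP and collagen/epinephrine cartridges. Closure time is the time until platelets occlude the membrane aperture, in seconds. Mean ± SEM of three independent experiments.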

[11] = test system: Blood; test: Anticoagulant activity in human whole blood assessed as clotting formation time at 6.25 x 10^-4M by thromboelastography in presence of extrinsic activators; type: functional; outline: as §2
[12] = biological target: Coagulation factor X (Homo sapiens) (UniProt P00742); test: Inhibition of human factor 10a assessed as 125 x 10^-6M chromogenic TH substrate hydrolysis at 2 x 10^-3M
Outline: (§4)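 Direct FXa test, with buffer in place of ATIII: compound in water in 50 mM Tris/HCl pH 8.3, 227 mM NaCl, 0.1% BSA, 10 min at 37 °C. Human FXa (0.5 U/mL final) added for 10 min, then CBS 31.39 (25 or 125 × 10^-6 M). Read at 405 nm every 12 s for 20 min. Percent inhibition from initial slope against water control, Michaelis-Menten fit.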

[13] = Anticoagulant activity in human plasma assessed as concentration required to double prothrombin time; type: functional
Outline: (§5)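 Citrated pooled normal human plasma mixed 1:1 with compound in water (final 5 × 10-3 to 0.05 × 10^-3 M) and held 2 min at 37 °C. APTT: reagent added, 6 min at 37 °C, then 25 mmol/L CaCl2. PT: prewarmed PT reagent. TT: prewarmed thrombin (100 U/mL). Clotting read on a coagulometer, duplicate, three days (n = 6). Doubling concentration taken from linear regression of each concentration-response curve.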

[14] = biological target: T1, Coagulation factor X/antithrombin III (Homo sapiens); test: Inhibition of human antithrombin 3/factor 10a assessed as 125 x 10^-6M CBS31.39 substrate hydrolysis at 0.5 x 10^-3M; type: protein-complex assay
[15] = (§6) Anticoagulant activity in human plasma assessed as concentration required to double thrombin time; type: functional; outline: as §5
[16] = biological target: T1, Coagulation factor X/antithrombin III (Homo sapiens); test: Inhibition of human antithrombin 3/factor 10a assessed as 25 x 10^-6M CBS31.39 substrate hydrolysis at 0.5 x 10^-3M; type: protein-complex assay
[17] = biological target: T1, Coagulation factor X/antithrombin III (Homo sapiens); test: Inhibition of human antithrombin 3/factor 10a assessed as 25 x 10^-6M CBS31.39 substrate hydrolysis at 2 x 10^-3M; type: protein-complex assay
[18] = test system: Blood; test: Anticoagulant activity in human whole blood assessed as alpha angle at 6.25 x 10^-4M by thromboelastography in presence of intrinsic activators; type: functional; outline: as §2
[19] = Anticoagulant activity in human plasma assessed as concentration required to double activated partial prothrombin time; type: functional; outline: as §5
[20] = biological target: Coagulation factor X (Homo sapiens) (UniProt P00742); test: Inhibition of human factor 10a assessed as 125 x 10^-6M chromogenic TH substrate hydrolysis at 1 x 10^-3M; outline: as §4
[21] = test system: Blood; test: Anticoagulant activity in human whole blood assessed as maximum amplitude at 6.25 x 10^-4M by thromboelastography in presence of extrinsic activators; type: functional; outline: as §2
[22] = biological target: Coagulation factor X (Homo sapiens) (UniProt P00742); test: Inhibition of human factor 10a assessed as 125 x 10^-6M chromogenic TH substrate hydrolysis at 0.5 x 10^-3M; outline: as §4
[23] = test system: Mus musculus; test: Anticoagulant activity in mouse assessed as increase in activated partial prothrombin time at 150 umol/kg, ip relative to control; type: functional
Outline: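 Adult male CD1 mice (30-35 g) given compound in saline ip at 150 µmol/kg, fasted on the day. Citrated portal vein blood taken at 30, 60 and 120 min. APTT measured in platelet-poor plasma. Expressed as ratio to saline-treated mice, mean ± SEM of three experiments.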

[24] = test system: Blood; test: Anticoagulant activity in human whole blood assessed as maximum amplitude at 6.25 x 10^-4M by thromboelastography in presence of intrinsic activators; type: functional; outline: as §2
[25] = biological target: T1, Coagulation factor X/antithrombin III (Homo sapiens); test: Inhibition of human antithrombin 3/factor 10a assessed as 125 x 10^-6M CBS31.39 substrate hydrolysis at 1 x 10^-3M; type: protein-complex assay
[26] = biological target: Prothrombin (Homo sapiens) (UniProt P00734); test: Inhibition of human thrombin
Outline: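 Direct thrombin assay without ATIII: compound in water in 50 mM Tris/HCl pH 8.3, 227 mM NaCl, 0.1% BSA, 10 min at 37 °C. Human thrombin (0.06 U/mL final) added for 10 min, then Chromozym TH (178 × 10^-6 M). Read at 405 nm every 12 s for 20 min. Percent inhibition from initial slope against water control. Duplicates on ≥3 days.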

[27] = test system: Blood; test: Anticoagulant activity in human whole blood assessed as clotting formation time at 6.25 x 10^-4M by thromboelastography in presence of intrinsic activators; type: functional; outline: as §2
[28] = biological target: Coagulation factor X (Homo sapiens) (UniProt P00742); test: Inhibition of human factor 10a assessed as 25 x 10^-6M chromogenic TH substrate hydrolysis at 1 x 10^-3M; outline: as §4
[29] = test system: Blood; test: Anticoagulant activity in human whole blood assessed as clotting time at 6.25 x 10^-4M by thromboelastography in presence of extrinsic activators; type: functional; outline: as §2
[30] = Antiplatelet activity against collagen ADP-induced human platelet aggregation assessed as closure time at 6.25 x 10^-4M; type: functional; outline: as §3
[31] = biological target: T1, Coagulation factor X/antithrombin III (Homo sapiens); test: Inhibition of human antithrombin 3/factor 10a assessed as 125 x 10^-6M CBS31.39 substrate hydrolysis at 2 x 10^-3M; type: protein-complex assay
[32] = biological target: Coagulation factor X (Homo sapiens) (UniProt P00742); test: Inhibition of human factor 10a assessed as 25 x 10^-6M chromogenic TH substrate hydrolysis at 0.5 x 10^-3M; outline: as §4
[33] = biological target: Coagulation factor X (Homo sapiens) (UniProt P00742); test: Inhibition of human factor 10a assessed as 25 x 10^-6M chromogenic TH substrate hydrolysis at 2 x 10^-3M; outline: as §4
[34] = species: Homo sapiens; test: as §6; type: functional; outline: as §5
[35] = test system: Plasma; test: Anticoagulant activity in human plasma assessed as increase in prothrombin time at 0.5 x 10^-3M relative to control; type: functional; outline: as §1
[36] = test system: Plasma; test: Anticoagulant activity in human plasma assessed as increase in activated partial prothrombin time at 0.5 x 10^-3M relative to control; type: functional; outline: as §1

Coagulation factor X (Homo sapiens), sequence (P00742 41-179 limits assumed): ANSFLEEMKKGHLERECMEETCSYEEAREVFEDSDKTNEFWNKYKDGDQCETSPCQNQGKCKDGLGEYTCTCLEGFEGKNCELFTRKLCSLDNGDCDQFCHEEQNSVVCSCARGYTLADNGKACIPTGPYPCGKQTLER
Coagulation factor X (Homo sapiens), sequence (P00742 235-488 limits assumed): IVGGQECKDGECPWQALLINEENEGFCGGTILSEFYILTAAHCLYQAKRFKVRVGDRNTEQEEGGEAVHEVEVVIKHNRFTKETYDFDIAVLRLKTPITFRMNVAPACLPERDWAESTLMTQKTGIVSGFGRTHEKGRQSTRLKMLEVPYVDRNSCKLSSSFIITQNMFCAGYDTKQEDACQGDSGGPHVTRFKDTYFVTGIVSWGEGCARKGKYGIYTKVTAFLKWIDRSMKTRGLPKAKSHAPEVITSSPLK

| inhibition [8] | inhibition [12] | inhibition [14] | inhibition [16] | inhibition [17] | inhibition [20] | inhibition [22] | inhibition [25] | inhibition [26] | inhibition [28] | SMILES | Time [5] | Activity [7] | Time [10] | Time [11] | 2PT [13] | Activity [18] | 2aPTT [19] | Activity [21] | Activity [24] | Time [27] | further results |
| --- | --- | --- | --- | --- | --- | --- | --- | --- | --- | --- | --- | --- | --- | --- | --- | --- | --- | --- | --- | --- | --- |
| – | – | – | – | – | – | – | – | – | – | COc1ccc([C@@H]2CC(=O)c3c(O)cc(OS(=O)(=O)O)cc3O2)cc1OS(=O)(=O)O [HESPERETIN 3',7-O-DISULFATE] | – | – | – | – | – | – | – | – | – | – | fold change (FC) [1]: 1.1; fold change (FC) [2]: 1.2; Activity [3]: inactive; Activity [4]: inactive |
| 22.6% | 23.4% | 28.9% | inactive | 43.7% | inactive | inactive | 38.7% | inactive | inactive | COc1ccc(-c2cc(=O)c3c(O)cc(O[C@@H]4O[C@H](CO[C@@H]5O[C@@H](C)[C@H](OS(=O)(=O)O)[C@@H](OS(=O)(=O)O)[C@H]5OS(=O)(=O)O)[C@@H](OS(=O)(=O)O)[C@H](OS(=O)(=O)O)[C@H]4OS(=O)(=O)O)cc3o2)cc1O | 267 s | 68 degree | 171 s | 150 s | 2230 µM | 57 degree | 435 µM | 54 mm | 45 mm | 229 s | remaining at 3 h [6]: 95%; Activity [9]: Non-toxic; Activity [15]: > 5000 µM; fold change (FC) [23]: 1.5; Time [29]: 49 s; Time [30]: 162 s; inhibition [31]: 50.7%; inhibition [32]: inactive |
| 47.6% | 53.3% | 20.3% | 28.1% | 56% | 38.8% | inactive | 24.8% | inactive | 41.9% | C[C@H]1O[C@@H](OC[C@@H]2O[C@H](Oc3c(-c4ccc(OCCOS(=O)(=O)O)c(OCCOS(=O)(=O)O)c4)oc4cc(OCCOS(=O)(=O)O)cc(O)c4c3=O)[C@@H](OS(=O)(=O)O)[C@H](OS(=O)(=O)O)[C@H]2OS(=O)(=O)O)[C@@H](OS(=O)(=O)O)[C@@H](OS(=O)(=O)O)[C@@H]1OS(=O)(=O)O | 560 s | 69 degree | >300 s | 111 s | 835 µM | 67 degree | 145 µM | 61 mm | 64 mm | 122 s | Activity [15]: 867 µM; Time [29]: 105 s; Time [30]: 204 s; inhibition [31]: 33.6%; inhibition [32]: 25.7% |
| 40.2% | inactive | 39.7% | 30.5% | 49.6% | inactive | inactive | 46.2% | inactive | inactive | COc1ccc([C@@H]2CC(=O)c3c(O)cc(O[C@@H]4O[C@H](CO[C@@H]5O[C@@H](C)[C@H](OS(=O)(=O)O)[C@@H](OS(=O)(=O)O)[C@H]5OS(=O)(=O)O)[C@@H](OS(=O)(=O)O)[C@H](OS(=O)(=O)O)[C@H]4OS(=O)(=O)O)cc3O2)cc1O | 300 s | 70 degree | 167 s | 116 s | 3620 µM | 57 degree | 413 µM | 59 mm | 40 mm | 214 s | inhibition [33]: inactive; Activity [34]: inactive; Time [29]: 59 s; Time [30]: 139 s; inhibition [31]: 58.1%; inhibition [32]: inactive |
| – | – | – | – | – | – | – | – | – | – | COc1ccc(-c2cc(=O)c3c(O)cc(OS(=O)(=O)O)cc3o2)cc1OS(=O)(=O)O | – | – | – | – | – | – | – | – | – | – | fold change (FC) [35]: 1.1; Activity [3]: inactive; Activity [4]: inactive; fold change (FC) [36]: 1.65 |
